According to ChEMBL document CHEMBL4261585, “Synthesis of 1,2,3-triazole linked 4(3H)-Quinazolinones as potent antibacterial agents against multidrug-resistant Staphylococcus aureus” (Eur J Med Chem, 2018):
In brackets after ≈: the same amount, converted by molar mass.

What was measured:
Format in all cases: functional
Mycobacteroides chelonae = test: Antimycobacterial activity against Mycobacterium chelonae by pesto blue-dye based broth microdilution assay
Klebsiella pneumoniae = test: Antibacterial activity against Klebsiella pneumoniae ATCC BAA-1705 after 16 to 18 hrs by CLSI method
Summary of the method: (§1)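 Broth microdilution MIC per CLSI. A single colony from Mueller-Hinton agar is grown overnight in cation-supplemented Mueller-Hinton broth (37 °C, shaking, 18–24 h). Incubation is 37 °C for 16–18 h. MIC is the lowest concentration with no visible growth. Three independent runs, each in duplicate.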

[1] = system: Mycobacterium tuberculosis; test: Antimycobacterial activity against Mycobacterium tuberculosis H37Rv ATCC 27294 after 7 days by pesto blue-dye based broth microdilution assay; conditions: H37Rv ATCC 27294, 168 h
Summary of the method: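 Broth microdilution in Middlebrook 7H9 with 10% ADC-Tween-80 (0.2% glycerol, 0.05% Tween-80). Compound is added from 10 mg/mL DMSO stocks as two-fold dilutions, 64–0.5 mg/L. Plates are incubated 7 days at 37 °C and read with PrestoBlue resazurin dye. MIC is the lowest concentration inhibiting visible growth, three replicates in duplicate.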

[2] = system: Mycobacteroides abscessus; test: Antimycobacterial activity against Mycobacterium abscessus by pesto blue-dye based broth microdilution assay
Pseudomonas aeruginosa = test: Antibacterial activity against Pseudomonas aeruginosa ATCC 27853 after 16 to 18 hrs by CLSI method; summary of the method: as §1
Staphylococcus aureus = test: Antibacterial activity against Staphylococcus aureus ATCC 29213 after 16 to 18 hrs by CLSI method; summary of the method: as §1
Acinetobacter baumannii = test: Antibacterial activity against Acinetobacter baumannii BAA-1605 after 16 to 18 hrs by CLSI method; summary of the method: as §1
[3] = system: Mycolicibacterium fortuitum; test: Antimycobacterial activity against Mycobacterium fortuitum by pesto blue-dye based broth microdilution assay
Escherichia coli = test: Antibacterial activity against Escherichia coli ATCC 25922 after 16 to 18 hrs by CLSI method; summary of the method: as §1

| Compound | MIC (Mycobacteroides chelonae) [µg/mL] | MIC (Klebsiella pneumoniae) [µg/mL] | MIC [1] [µg/mL] | MIC [2] [µg/mL] | MIC (Pseudomonas aeruginosa) [µg/mL] | MIC (Staphylococcus aureus) [µg/mL] | MIC (Acinetobacter baumannii) [µg/mL] | MIC [3] [µg/mL] | MIC (Escherichia coli) [µg/mL] |
| --- | --- | --- | --- | --- | --- | --- | --- | --- | --- |
| Cc1cc(-n2cc(COc3cccc(-n4c(C)nc5ccccc5c4=O)c3)nn2)cc(C)c1C | > 64 | > 64 | > 64 | > 64 | > 64 | > 64 | > 64 | > 64 | > 64 |
| Cc1nc2ccccc2c(=O)n1-c1cccc(OCc2cn(-c3cccc(O)c3)nn2)c1 | > 64 | > 64 | > 64 | > 64 | > 64 | > 64 | > 64 | > 64 | > 64 |
| N#Cc1ccc(/C=C/c2nc3ccccc3c(=O)n2-c2cccc(OCc3cn(Cc4ccc(Br)cc4)nn3)c2)cc1 | > 64 | > 64 | > 64 | > 64 | > 64 | 16 (≈ 26 µM) | > 64 | > 64 | > 64 |
| N#Cc1ccc(/C=C/c2nc3ccccc3c(=O)n2-c2ccc(OCc3cn(Cc4ccc(Br)cc4)nn3)cc2)cc1 | > 64 | > 64 | > 64 | > 64 | > 64 | > 64 | > 64 | > 64 | > 64 |
| COc1ccc(-n2cc(COc3cccc(-n4c(C)nc5ccccc5c4=O)c3)nn2)cc1 | > 64 | > 64 | > 64 | > 64 | > 64 | > 64 | > 64 | > 64 | > 64 |
| Cc1nc2ccccc2c(=O)n1-c1cccc(OCc2cn(-c3ccc(F)c(Cl)c3)nn2)c1 | > 64 | > 64 | > 64 | > 64 | > 64 | > 64 | > 64 | > 64 | > 64 |
| N#Cc1ccc(/C=C/c2nc3ccccc3c(=O)n2-c2cccc(OCc3cn(-c4ccc(C(F)(F)F)cc4)nn3)c2)cc1 | > 64 | > 64 | > 64 | > 64 | > 64 | 4 (≈ 6.77 µM) | > 64 | > 64 | > 64 |
| Cc1cccc2c(=O)n(-c3cccc(OCc4cn(-c5cccc(Cl)c5)nn4)c3)c(C)nc12 | > 64 | > 64 | > 64 | > 64 | > 64 | > 64 | > 64 | > 64 | > 64 |
| N#Cc1ccc(/C=C/c2nc3ccccc3c(=O)n2-c2cccc(OCc3cn(-c4cccc(C(=O)O)c4)nn3)c2)cc1 | > 64 | > 64 | > 64 | > 64 | > 64 | 4 (≈ 7.06 µM) | > 64 | > 64 | > 64 |
| Cc1nc2ccccc2c(=O)n1-c1cccc(OCc2cn(-c3ccc(C(=O)O)cc3)nn2)c1 | > 64 | > 64 | > 64 | > 64 | > 64 | > 64 | > 64 | > 64 | > 64 |
| CCC(C)(C)c1ccc(OCc2cn(-c3cccc(-n4c(C)nc5ccccc5c4=O)c3)nn2)cc1 | > 64 | > 64 | > 64 | > 64 | > 64 | > 64 | > 64 | > 64 | > 64 |
| Cc1nc2ccccc2c(=O)n1-c1cccc(OCc2cn(-c3ccc(Cl)cc3)nn2)c1 | > 64 | > 64 | > 64 | > 64 | > 64 | > 64 | > 64 | > 64 | > 64 |
| O=c1c2ccccc2nc(/C=C/c2ccc(Cl)cc2)n1-c1cccc(-n2cc(-c3ccccc3)nn2)c1 | > 64 | > 64 | > 64 | > 64 | > 64 | > 64 | > 64 | > 64 | > 64 |
| Cc1cc([N+](=O)[O-])ccc1-n1cc(COc2cccc(-n3c(C)nc4ccccc4c3=O)c2)nn1 | > 64 | > 64 | 32 (≈ 68.3 µM) | > 64 | > 64 | > 64 | > 64 | > 64 | > 64 |
| Cc1nc2ccccc2c(=O)n1-c1cccc(OCc2cn(-c3ccc(O)cc3)nn2)c1 | > 64 | > 64 | 64 (≈ 150 µM) | > 64 | > 64 | > 64 | > 64 | > 64 | > 64 |
